Experiment [1] has as its system P388. As to the kind of experiment: Activity against P-388 murine leukemia cells expressed as median survival time (MST treated/MST control) at a dose of 25.6 mg/kg per inj. In kind it is functional. The method in brief: (§1)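 P-388 leukemia in vivo: 10^6 ascites cells implanted ip into female CDF1 mice. Six mice per mitosane dose, 10 saline-injected controls, and a concurrent mitomycin C group of six mice per dose. Median survival time recorded; %T/C = MST treated/MST control × 100. 30-day survivors counted. Minimum effective dose set at %T/C 125.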

The test system of experiment [2] is P388. Kind of experiment: Activity against P-388 murine leukemia cells expressed as median survival time (MST treated/MST control) at a dose of 4.8 mg/kg per inj. In kind it is functional. The method in brief: as §1
For experiment [3], the system named is P388. As to the kind of experiment: (§2) Activity against P-388 murine leukemia cells expressed as average weight change at a dose of 12.8 mg/kg per inj. The format is functional.
Experiment [4] deals with P388. As to the kind of experiment: (§3) Activity against P-388 murine leukemia cells expressed as average weight change at a dose of 25.6 mg/kg per inj. In kind it is functional.
In experiment [5] the test system is P388. As to the kind of experiment: Activity against P-388 murine leukemia cells expressed as median survival time (MST treated/MST control) at a dose of 12.8 mg/kg per inj. The format is functional. The method in brief: as §1
In experiment [6] the test system is P388. Kind of experiment: Activity against P-388 murine leukemia cells expressed as median survival time (MST treated/MST control) at a dose of 6.4 mg/kg per inj. The format is functional, Mus musculus. The method, boiled down:
as §1

Experiment [7] has as its system P388. Kind of experiment: (§4) Activity against P-388 murine leukemia cells expressed as average weight change at a dose of 6.4 mg/kg per inj. In kind it is functional, Mus musculus.
In experiment [8] the test system is P388. Described as §2. The format is functional, organism-based. The settings on record: Mus musculus. The method, boiled down:
(§5)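 P-388 leukemia in vivo: 10^6 ascites cells implanted ip in female CDF1 mice. Six mice per dose level; 10 saline-injected controls. A parallel group of six mice per dose received mitomycin C in the same experiment as a reference. Tested at Bristol-Myers.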

In experiment [9] the test system is P388. Described as §3. The format is functional, organism-based. The settings on record: Mus musculus. The method in brief: as §5
Experiment [10] deals with P388. As to the kind of experiment: Activity against P-388 murine leukemia cells expressed as median survival time (MST treated/MST control) at a dose of 3.2 mg/kg per inj. The format is functional. The method in brief: as §1
Experiment [11] concerns P388. Kind of experiment: Activity against P-388 murine leukemia cells at a dose of 3.2 mg/kg per inj. In kind it is functional. The method in brief:
as §1

In experiment [12] the test system is P388. Kind of experiment: (§6) Activity against P-388 murine leukemia cells expressed as average weight change at a dose of 3.2 mg/kg per inj. In kind it is functional, organism-based. The settings on record: Mus musculus. The method, boiled down: as §5
Experiment [13] has as its system P388. Described as §4. In kind it is functional, organism-based. The settings on record: Mus musculus. The method, boiled down:
as §5

Experiment [14] has as its system P388. Kind of experiment: Activity against P-388 murine leukemia cells expressed as median survival time (MST treated/MST control) at a dose of 0.2 mg/kg per inj. The format is functional, Mus musculus. The method in brief:
as §1

Experiment [15] concerns P388. As to the kind of experiment: Activity against P-388 murine leukemia cells expressed as median survival time (MST treated/MST control) at a dose of 0.4 mg/kg per inj. The format is functional, Mus musculus. The method in brief:
as §1

The test system of experiment [16] is P388. As to the kind of experiment: Activity against P-388 murine leukemia cells expressed as median survival time (MST treated/MST control) at a dose of 0.8 mg/kg per inj. The format is functional, Mus musculus. The method in brief:
as §1

The test system of experiment [17] is P388. Kind of experiment: Activity against P-388 murine leukemia cells expressed as average weight change at a dose of 0.2 mg/kg per inj. In kind it is functional, Mus musculus.
The test system of experiment [18] is P388. Kind of experiment: Activity against P-388 murine leukemia cells expressed as average weight change at a dose of 0.4 mg/kg per inj. The format is functional, Mus musculus.
The test system of experiment [19] is P388. Kind of experiment: Activity against P-388 murine leukemia cells expressed as average weight change at a dose of 0.8 mg/kg per inj. The format is functional, Mus musculus.
Experiment [20] concerns P388. Kind of experiment: Activity against P-388 murine leukemia cells expressed as average weight change at a dose of 1.6 mg/kg per inj. The format is functional, Mus musculus.
Experiment [21] concerns P388. The description is as §6. The format is functional, Mus musculus.
Experiment [22] deals with P388. As to the kind of experiment: Activity against P-388 murine leukemia cells expressed as median survival time (MST treated/MST control) at a dose of 1.6 mg/kg per inj. In kind it is functional, Mus musculus. The method in brief:
as §1

The subject of experiment [23] is P388. As to the kind of experiment: Activity against P-388 murine leukemia cells at a dose of 4.8 mg/kg per inj. The format is functional, Mus musculus. The method in brief:
as §1

Experiment [24] has as its system P388. Kind of experiment: Activity against P-388 murine leukemia celLS at a dose of 3.2 mg/kg per inj. The format is functional, Mus musculus. The method in brief: as §1

A value given as a limit tells only on which side of the number the result lay.

As to “Platinium II Complex N7-[2-(2-Pyridyl)ethyl]mitomycin C”, the MST was found to be 125 in the experiment with P388 [1] (Mus musculus) and 110 in the experiment on P388 [5] (Mus musculus). In the experiment with P388 [2] (Mus musculus), this molecule came in with a T/C of 230%. For the same molecule, the Activity is 0.5 g with P388 [3] (Mus musculus) and -0.2 g in the experiment with P388 [4] (Mus musculus).

On to `CO[C@@]12C(COC(N)=O)C3=C(C(=O)C(C)=C(NCCN4CCNCC4)C3=O)N1CC1NC12` (stereo not given in full), for which the results for the MST with P388 [1], with P388 [6] and in the experiment on P388 [5] were 138, 113 and 125, respectively. In addition, the T/C in the experiment on P388 [2] was 213%. Moreover, the Activity in the experiment on P388 [3] is 1.2 g; in the experiment on P388 [4] it was -0.6 g; in the experiment on P388 [7], 2.1 g.

With “2-amino-9-(2-carbamoyloxomethyl)-1-methoxy-6-methyl-5,8-dioxo-2,3,5,8-tetrahydro-1H-pyrrolo[1,2-a]indol-7-yl(dichlorocopper)ammonium; Copper chloride”, the Activity in the experiment with P388 [8] was 0.3 g; in the experiment on P388 [9] it was -3.1 g; in the experiment with P388 [12], 0.9 g; in the experiment on P388 [13], 0.8 g. In addition, the MST in the experiment on P388 [10] (Mus musculus), in the experiment on P388 [6] (Mus musculus) and with P388 [5] (Mus musculus) was 100 in each case. Also, in the experiment with P388 [11] (Mus musculus), the T/C was 100%.

Regarding `CO[C@@]12C(COC(N)=O)C3=C(C(=O)C(C)=C(NCCc4ccccn4)C3=O)N1CC1NC12` (stereo not given in full), the MST in the experiment with P388 [14] is 125; in the experiment with P388 [15] it was 125; in the experiment on P388 [16], 138; with P388 [1], greater than 375; in the experiment on P388 [10] it was 163; with P388 [6] it was 213. In addition, the MST came to 163 in the experiment with P388 [22] and 256 in the experiment on P388 [5]. Further, the T/C in the experiment on P388 [11] was 319%. For the same molecule, the Activity in the experiment on P388 [17] was -0.5 g; in the experiment with P388 [18] it was -0.6 g; with P388 [19] it was -0.3 g; in the experiment with P388 [20] it was -0.4 g; in the experiment on P388 [3], -1.8 g; with P388 [4], -2.7 g. Besides, the figures for the Activity with P388 [21] and with P388 [7] were -0.9 g and -1.1 g, respectively.

In the case of `COC1c2c(COC(N)=O)c3c(n2CC1N)C(=O)C(C)=C(N)C3=O.Cl` (stereo not given), the values for the MST with P388 [1], in the experiment with P388 [6] and in the experiment on P388 [5] were 130, 110 and 115, respectively. This molecule displayed a T/C in the experiment on P388 [23] greater than 165%. The Activity was 0.4 g in the experiment on P388 [3], 0.6 g in the experiment on P388 [4] and 1.9 g with P388 [7].

As to `CO[C@@]12[C@H](COC(N)=O)C3=C(C(=O)C(C)=C(NCCc4ccccn4)C3=O)N1C[C@@H]1N[C@@H]12.Cl.Cl.[Zn+2]`, the MST in the experiment with P388 [1] is listed as 161; with P388 [10] it was 133; in the experiment on P388 [6], 139; in the experiment on P388 [22] it was 122; in the experiment with P388 [5] it was 156. For the same molecule, in the experiment on P388 [24], the T/C is 194%. In addition, the Activity in the experiment on P388 [20] is reported as 0.8 g; in the experiment on P388 [3], -0.4 g; in the experiment on P388 [4], -1.3 g; with P388 [21], 0.1 g; in the experiment on P388 [7] it was -0.6 g.

With `COC1c2c(COC(=N)[O-])c3c(n2CC1N)C(=O)C(C)=C(N)C3=O.Cl.[Zn+]` (stereo not given), the MST in the experiment on P388 [1] was 178; in the experiment on P388 [10] it was 139; in the experiment on P388 [6], 133; in the experiment with P388 [22] it was 122; in the experiment with P388 [5], 144. In the experiment on P388 [11], this molecule showed a T/C of 194%. In addition, the Activity in the experiment with P388 [20] is 0.5 g; with P388 [3], 0.4 g; in the experiment on P388 [4], -0.7 g; in the experiment on P388 [21] it was 2 g; in the experiment on P388 [7] it was 0.7 g.

In the case of “3-[6-(1,1-copperdichloro-1H,2H,3H,4H-pyrido[1,2-c]pyrimidin-9-ium-2-yl)-8a-methoxy-5-methyl-4,7-dioxo-(8aR)-1,1a,2,4,7,8,8a,8b-octahydroazireno[3',2':3,4]pyrrolo[1,2-a]indol-8-yl]methyloxocarboxamide”, the av wt change was 0.2 g in the experiment on P388 [8] and -1.4 g in the experiment with P388 [9]. Besides, the results for the MST in the experiment on P388 [1] (Mus musculus) and in the experiment with P388 [5] (Mus musculus) were 128 and 122, respectively.

On to `CO[C@@]12[C@H](COC(N)=O)C3=C(C(=O)C(C)=C(NCCN4CCNCC4)C3=O)N1C[C@@H]1N[C@@H]12.Cl.Cl.[Zn+2]`, for which the MST is reported as 100 in the experiment with P388 [1] and 90 in the experiment on P388 [5]. In the experiment on P388 [2], this molecule registered a T/C of 213%. In addition, the Activity with P388 [3] is 1.2 g; in the experiment on P388 [4], -0.6 g.

As usually defined, the T/C is the ratio of treated to control.

The values above are taken from ChEMBL document CHEMBL1123203, “Metal complexes of mitomycins” (1986).
